Data from PubChem BioAssay.
Active and inactive are the calls of the source. Cut-off read from the data, not from the text of the source, unless noted: active = inhibition above about 31%; inactive = the rest.

Legend:
[1] = HUVEC growth inhibition – cell-based, human, primary screen (AID 575;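 active = viability at or below 30% in both replicate assays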;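 note: 100% = median of untreated cell wells with 0.1% DMSO on each plate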); details: HUVEC proliferation, CellTiter-Glo luminescence, 72 h; at 10 µM; stronger effect = lower value
How it was run: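 System – primary HUVEC, no more than 12 passages · Medium – Low-serum (2% FBS) EBM, supplemented · Times – 72 h exposure, 37 °C, 5% CO2, 30 min RT equilibration · Measured by – luminescent ATP assay · Read-out – % viability relative to median vehicle-well signal on each plate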

[2] = growth inhibitors of H69AR lung tumor, primary screen, human, duplicate replicates (AID 580;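 active = viability at or under a set limit in both replicates, limit being median viability minus 3 SD, cut at about 48% in these data, passing the limit was not always enough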;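 note: 100% = mean luminescence of untreated wells and 0% = no signal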); details: H69AR lung tumor cells viability, ATP luminescence, 72 h; at 10 µM; stronger effect = lower value
[3] = reversal of MRP1-mediated doxorubicin resistance, pilot screen, H69AR cells, doxorubicin co-treatment (AID 601;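 active = viability loss from added drug above about 55%, and viability with drug at most 40%, in both replicates, limit read from the data, passing the limit was not always enough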); details: CellTiter-Glo, 72 h, at 10 µM; for differential viability (reversal): stronger effect = higher value
[4] = 384-well plate pilot, post-Golgi transport modulator project, inhibition of yeast transport mutant growth (AID 636); details: absorbance 615 nm, about 18 h, stronger effect = higher value
[5] = growth suppression of yeast trafficking mutant, preliminary HTS, modulators of trafficking downstream of Golgi apparatus project, 1536-format plate, OD 615 nm (AID 637; in the data active = inhibition above about 30%); details: yeast transport mutant growth, absorbance 615 nm, 18 h; stronger effect = higher value
[6] = H69AR cells + 2 uM doxorubicin, measured here: viability with 2 uM doxorubicin, stronger effect = lower value
[7] = H69AR cells, compound alone cytotoxicity

SMILES	viability [1]	viability [2]	differential viability (reversal) ([3]; H69AR cells + 2 uM doxorubicin)	viability [3, 6] [%]	viability [3, 7] [%]	inhibition [4]	inhibition [5]
O=C1C2ON(c3ccccc3)C(c3cccnc3)C2C(=O)N1c1ccccc1 (stereo not drawn)	104% (inactive)	89.8% (inactive)	2.77% (inactive)	87.1	89.8	-1.45% (inactive)	-10.3% (inactive)
Cc1noc(C)c1COc1cccc(C(=O)Oc2ccc3c(c2)OCO3)c1	88.8% (inactive)	79.5% (inactive)	-5.05% (inactive)	84.5	79.5	-4.81% (inactive)	1.75% (inactive)
COc1ccc(C2C(C#N)=C(N)Oc3cc4c(cc32)OCO4)cc1 (stereo not drawn)	53.4% (inactive)	32.8% (active)	-49.4% (inactive)	82.2	32.8	-5.07% (inactive)	-1.11% (inactive)
O=C(NCc1ccco1)c1noc2c1CCCCC2	96.4% (inactive)	78.4% (inactive)	5.79% (inactive)	72.6	78.4	-3.64% (inactive)	-0.95% (inactive)
COc1ccccc1N(CN1CCCC1=O)C(=O)c1c(F)cccc1Cl	95% (inactive)	97.5% (inactive)	-0.095% (inactive)	97.6	97.5	-5.2% (inactive)	-0.32% (inactive)
Cc1ccc(N2CC(C(=O)Nc3ccc4c(c3)OCO4)CC2=O)cc1 (stereo not drawn)	101% (inactive)	99.6% (inactive)	12% (inactive)	87.6	99.6	-3.25% (inactive)	-0.79% (inactive)
Cc1cc(C)c(S(=O)(=O)N(C)CC(N)=O)c(C)c1	95% (inactive)	91.7% (inactive)	-12.6% (inactive)	104	91.7	2.37% (inactive)	-4.13% (inactive)
COc1ccccc1Cn1c(-c2ccco2)nc2nc3ccccc3nc21	52.5% (inactive)	59.9% (inactive)	7.3% (inactive)	52.6	59.9	-6.93% (inactive)	8.41% (inactive)
NC(=O)c1cc(-c2ccccc2)nc(Oc2ccccc2)n1	108% (inactive)	98.7% (inactive)	3.71% (inactive)	95	98.7	-8% (inactive)	-0.63% (inactive)
Cc1cc(NC(=O)CCC(=O)N(CC2CCCO2)C(C(=O)NC2CCCC2)c2ccccc2C)no1 (stereo not drawn)	86.4% (inactive)	96.7% (inactive)	13.5% (inactive)	83.2	96.7	-2.11% (inactive)	5.4% (inactive)
CC1(C)NC(=O)N(CN2C(=O)NC(C)(C)C2=O)C1=O	99.6% (inactive)	102% (inactive)	11.1% (inactive)	90.8	102	-3.33% (inactive)	-1.11% (inactive)
Cc1ccc(C)c(C(=O)CC2(O)C(=O)Nc3ccccc32)c1 (stereo not drawn)	109% (inactive)	105% (inactive)	17.1% (inactive)	88	105	-3.6% (inactive)	-7.3% (inactive)
COC(=O)Cc1c(C)c2ccc(OCC(=O)N3CCOCC3)cc2oc1=O	107% (inactive)	100% (inactive)	12.4% (inactive)	87.8	100	-4.67% (inactive)	17% (inactive)
Cc1ccccc1CN1CCN(CC(=O)NCc2ccco2)C1=O	101% (inactive)	83% (inactive)	-0.72% (inactive)	83.7	83	-1.17% (inactive)	4.92% (inactive)
c1ccc2c(c1)C(=Nn1cnnc1)c1ccccc1-2	92.3% (inactive)	92.4% (inactive)	-4.35% (inactive)	96.7	92.4	-0.39% (inactive)	-3.02% (inactive)
c1ccc(-c2noc(-c3cccnc3)n2)nc1	84.8% (inactive)	72.1% (inactive)	4.56% (inactive)	67.5	72.1	-3.77% (inactive)	6.67% (inactive)
COc1cc2c(OC)cccc2cc1C(=O)O	95% (inactive)	88.2% (inactive)	2.57% (inactive)	85.7	88.2	-1.32% (inactive)	12.1% (inactive)
COC(=O)Cn1cc(C(=O)c2cccs2)c2ccccc21	103% (inactive)	96.4% (inactive)	9.54% (inactive)	86.9	96.4	-2.34% (inactive)	1.43% (inactive)
CCn1c(SCc2cccc(C(F)(F)F)c2)nnc1-c1ccco1	93.9% (inactive)	90.1% (inactive)	9% (inactive)	81.1	90.1	-5.2% (inactive)	-0.16% (inactive)
CCN(CC)CCN1C(=O)C(O)=C(C(=O)c2cccs2)C1c1ccc(C)o1 (stereo not drawn)	98.7% (inactive)	98.6% (inactive)	5.08% (inactive)	93.6	98.6	-4.13% (inactive)	-1.11% (inactive)

SMILES	viability [1]	viability [2]	differential viability (reversal) ([3]; H69AR cells + 2 uM doxorubicin)	viability [3, 6] [%]	viability [3, 7] [%]	inhibition [4]	inhibition [5]
O=C(NC(NC1CCS(=O)(=O)C1)C(=O)c1cccs1)c1ccccc1 (stereo not drawn)	106% (inactive)	106% (inactive)	7.72% (inactive)	98.2	106	-1.17% (inactive)	-3.33% (inactive)
CCCOc1ccc(C2C(C(=O)c3ccc(C)o3)=C(O)C(=O)N2Cc2cccnc2)cc1 (stereo not drawn)	110% (inactive)	97.8% (inactive)	3.76% (inactive)	94	97.8	-5.79% (inactive)	1.75% (inactive)
CN(C)c1cccc(N=C2C=C(N3CCOCC3)CC(C)(C)C2)c1	106% (inactive)	91.8% (inactive)	-1.85% (inactive)	93.7	91.8	-1.04% (inactive)	-8.41% (inactive)
CCOc1ccc(N(C)S(=O)(=O)c2ccc3[nH]cc(C(=O)NCC4CCCO4)c(=O)c3c2)cc1 (stereo not drawn)	73.7% (inactive)	87.9% (inactive)	5.04% (inactive)	82.9	87.9	-2.86% (inactive)	-3.17% (inactive)
Nc1nc(NC(=O)c2cccs2)nn1-c1ccccc1	101% (inactive)	94% (inactive)	7.31% (inactive)	86.7	94	-6.45% (inactive)	-4.29% (inactive)
Cc1cccc(NC(=O)CCn2ccnc2C)c1	98.8% (inactive)	92.3% (inactive)	3.98% (inactive)	88.4	92.3	-1.95% (inactive)	0.79% (inactive)
Cc1ccc(-c2ccc(=O)n(CCC(=O)NCCN3CCCCC3C)n2)cc1 (stereo not drawn)	94.9% (inactive)	91.3% (inactive)	1.11% (inactive)	90.2	91.3	-4.27% (inactive)	-5.56% (inactive)
Cc1ccc(N2CCN(C(=O)c3ccccc3)CC2)c(C)c1	114% (inactive)	91.1% (inactive)	6.71% (inactive)	84.4	91.1	-7.33% (inactive)	5.4% (inactive)
CN(C)c1nc(N)nc(CSc2nnnn2-c2cccc3ccccc23)n1	99.9% (inactive)	70.1% (inactive)	-3.27% (inactive)	73.4	70.1	-6.58% (inactive)	4.13% (inactive)
O=C(NC1CC2CCC1C2)C1COc2ccccc2O1 (stereo not drawn)	100% (inactive)	87.9% (inactive)	4.5% (inactive)	83.4	87.9	-3.55% (inactive)	-2.38% (inactive)
N#CCc1nc(CSc2nc3ccccc3s2)cs1	99.1% (inactive)	91.3% (inactive)	8.82% (inactive)	82.4	91.3	-1.04% (inactive)	3.02% (inactive)
Cc1cc(=O)[nH]c2c1cnn2Cc1ccccc1	116% (inactive)	98.9% (inactive)	5.01% (inactive)	93.9	98.9	-1.97% (inactive)	-3.33% (inactive)
O=C(c1cc(-c2cccc(O)c2)on1)N1CCN(C(c2ccccc2)c2ccccc2)CC1	98.8% (inactive)	26.8% (active)	4.38% (inactive)	22.4	26.8	0.26% (inactive)	-3.5% (inactive)
CC(C)c1nnc(NC(=O)CCC(=O)NCc2ccc3c(c2)OCO3)s1	103% (inactive)	97.7% (inactive)	-1.39% (inactive)	99.1	97.7	-5.2% (inactive)	2.86% (inactive)
CC(C)OC(=O)CSc1nnc(-c2ccc(O)cc2)n1Cc1ccccc1	109% (inactive)	80.8% (inactive)	-4.22% (inactive)	85	80.8	-7.2% (inactive)	-2.22% (inactive)
COC(=O)Cc1[nH]nc2c1C(C1C=CCCC1)C(C#N)=C(N)O2 (stereo not drawn)	49.3% (inactive)	95.8% (inactive)	7.65% (inactive)	88.2	95.8	-4.21% (inactive)	3.33% (inactive)
Cc1ccc(-c2nnnn2CS(=O)(=O)c2ccccc2)cc1	86.7% (inactive)	96.4% (inactive)	5.26% (inactive)	91.1	96.4	-2.08% (inactive)	-2.22% (inactive)
CN(c1cccc(NC(=O)COc2ccccc2)c1)S(C)(=O)=O	108% (inactive)	96% (inactive)	-3.07% (inactive)	99	96	4.47% (inactive)	0.32% (inactive)
Cc1noc(NS(=O)(=O)c2ccc(NC(=O)CCC3CCCC3)cc2)c1C	88.9% (inactive)	94% (inactive)	11.6% (inactive)	82.4	94	-4.03% (inactive)	-0.16% (inactive)
